# High-throughput results: PubChem, several laboratories
# The list is not random: actives were taken first. Their share in the collection is about 5.1%.
# STAT1 activator – increases IFN-gamma driven STAT1 reporter signal; activation (% of control), % at 5.5 µM; NIH 3T3 STAT1-luciferase reporter, luminescence; 100% = IFN-gamma alone, no compound; 2.6% of 200,000 active;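 active means activation above the screen-wide mean activation plus 3 SD, cut at about 130% in these data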;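 further: raw ratio to IFN-gamma control signal so 100% means no change and 0% no light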
# STAT3 blocker – reduces IL-6 driven STAT3 reporter signal. U3A cells, IL-6 STAT3-luciferase reporter, luminescence; host cell line lacks STAT1. inhibition, % at 5.5 µM. 0.89% of 190,000 active. AID 862;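 active means inhibition above the mean inhibition across all screened compounds plus 3 SD, cut at about 44% in these data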;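 further: 0% = DMSO only wells and 100% = 100 µM nifuroxazide control wells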
# APP 5'UTR act – activates APP 5'UTR luciferase reporter. SH-SY5Y APP 5'UTR luciferase reporter, luminescence; zero percent = DMSO vehicle wells. activation, % at 2 µM. 1% of 190,000 active;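 active means activation above a set limit, based on mean plus 3 SD of controls, cut at about 140% in these data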
# STAT1 inh – inhibitors of IFN-gamma induced STAT1 signaling; NIH 3T3 STAT1-luciferase reporter, luminescence; inhibition, % at 5.5 µM; 0.35% of 200,000 active; AID 920;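 active means inhibition above a set limit, the mean inhibition across all tested compounds plus 3 SD, cut at about 34% in these data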;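 further: 0% = IFN-gamma with DMSO and 100% = IFN-gamma with 300 µM nifuroxazide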
# NF-kB neuron act – compounds increasing NF-kB expression in human neuronal cells; NF-kB reporter expression; hits give high values; fold change at 12.5 µM; 1.6% of 190,000 active; AID 1239; in the data active means fold change above about 3.3
# STAT3 activator – activators of IL-6 induced STAT3 signaling; U3A cells, IL-6 STAT3-luciferase reporter, luminescence; 100% = signal with IL-6 EC80 alone; activation (% of control), % at 5.6 µM; 0.91% of 190,000 active; AID 871;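 active means activation above the screen-wide mean of compound activation plus 3 SD, cut at about 130% in these data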;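 further: 0% = background luminescence of wells with medium and substrate only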
#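 Material: STAT3-luciferase reporter U3A cells; Probe or stimulus: IL-6 (33 ng/mL); Incubation: compound pre-incubation 1 h before IL-6, then 6 h stimulation at 37 °C; Technique: luminescence from STAT3-driven luciferase reporter; Evaluation: % activation versus median of IL-6-stimulated wells; Controls: IL-6-only high control.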
# Starred values were filed as active, the others as inactive; . = not tested or not shown.
SMILES,STAT1 activator,STAT3 blocker,APP 5'UTR act,STAT1 inh,NF-kB neuron act,STAT3 activator
Fc1ccccc1CSCc1nc2ccccc2[nH]1,131.1*,-17.8,18.0,-33.8,2.32,118.2
Cc1ccc2nc(SCC(=O)c3c(C)[nH]c4ccccc34)[nH]c2c1,103.1,12.7,2.7,-3.5,0.89,92.2
CCCC(=O)N1CCN(c2ccc(NC(=O)c3cccs3)cc2Cl)CC1,88.5,9.4,-2.5,12.1,0.75,96.8
NC(=O)c1ccsc1NC(=O)C1CCCN1S(=O)(=O)c1ccc(Cl)cc1 (centres undefined),99.0,5.2,2.4,1.1,1.63,98.1
COc1ccccc1/C=C/C(=O)NC(=S)N(C)C1CCCCC1,97.8,23.0,-8.1,2.4,1.04,83.1
N#Cc1cnn(-c2nc(SCc3ccccc3)nc3sc4c(c23)CCCC4)c1N,96.6,-6.7,-4.8,3.7,1.06,107.8
O=C(CN1C(=O)c2ccccc2S1(=O)=O)c1ccccc1,43.8,65.3*,-3.3,61.7*,0.15,50.0
Nc1nnc(SCC(=O)c2ccc3ccccc3c2)s1,118.7,-7.3,21.4,-20.3,3.72*,113.3
CC1CCN(C(=S)NCCc2ccccc2)CC1,124.1,-7.0,95.0,-26.2,3.37*,113.0
C=C(C)C1CC=C(C)/C(=N/NC(=O)c2ccoc2C)C1 (centres undefined),138.1*,3.2,29.0,-43.4,1.27,97.5
C/C(=N\Nc1ncc(Cl)cc1Cl)c1ccccn1,35.8,93.8*,-70.2,68.6*,0.44,23.3
Cc1cc(Cl)ccc1OCCCC(=O)NO,88.0,24.4,19.1,14.1,3.87*,83.2
CC(=O)Nc1ccc(-c2nc3c(C)cccc3[nH]2)cc1,129.5*,-19.0,169.4*,-31.9,3.82*,118.2
Cc1ccc2[nH]c3c(=O)n4c(nc3c2c1)SCC4,88.4,23.5,1.7,12.0,1.17,82.3
O=C(Nc1cccc(S(=O)(=O)N2CCCCC2)c1)c1ccc2c(=O)n3c(nc2c1)CCCCC3,85.1,23.3,-3.8,16.5,0.53,83.3
Clc1nc(-c2ccccc2)cc(-c2ccc(Br)cc2)n1,87.9,-33.1,-6.0,13.5,.,137.8*
CCCn1c(SCC(=O)N2c3ccccc3Sc3ccccc32)nc2ccccc21,100.4,-1.0,2.3,-0.4,0.57,104.0
Cc1ccccc1C(=O)Nc1ccccn1,103.3,2.0,-9.4,-3.6,1.04,98.5
COc1ccc2occ(C(=O)c3ccccc3)c2c1,135.3*,11.2,36.1,-42.7,0.92,94.5
Cc1ccc2c(c1)NC(=O)c1cccnc1N2,139.3*,-5.1,54.0,-44.1,2.9,108.1
Cc1ccc(C(=O)N/N=C2\CCCc3ccccc32)c(C)c1,128.8*,5.3,92.0,-33.5,2.11,104.9
Oc1c(/C=N/Nc2cccc3cccnc23)ccc2ccccc12,97.8,-4.6,86.9,1.8,1.76,105.0
Nc1c(Cl)ncnc1N/N=C/c1ccccn1,114.5,-2.9,-92.0,-16.3,1.12,102.7
COc1ccc(CC(=O)N2CC(=O)N(CCc3ccccc3)C(=O)C2)cc1,99.8,-0.2,7.0,0.2,1.28,104.0
N#CCC(=O)Nc1ccc(C(=O)OCC(=O)c2ccc3c(c2)OCCO3)cc1,115.7,22.0,112.0,-16.9,4.63*,84.1
SMILES,STAT1 activator,STAT3 blocker,APP 5'UTR act,STAT1 inh,NF-kB neuron act,STAT3 activator
CN(C)c1ccc(N2CN=C3SCC(=O)N3C2)cc1,160.1*,-30.6,135.6*,-66.7,0.58,127.6
C(=N\NC1=Nc2cccc3cccc1c23)/c1ccccc1,179.8*,-48.7,-31.1,-89.4,1.57,143.8*
COc1cc(CN2CCN(C(=O)CC(C)C)CC2)cc(OC)c1O,93.2,4.8,4.8,8.6,0.97,99.6
CCOC(=O)c1c(C)[nH]c(C(=O)NNC(=O)c2ccccc2)c1C,145.8*,-0.1,164.4*,-50.9,3.42*,110.1
O=C(NNC(=O)C1CCCCC1)c1cnccn1,96.9,6.2,18.9,3.5,0.95,100.8
O=C(Nc1ccc(Cl)cc1)c1ccc2c(c1)OCO2,138.7*,30.0,193.0*,-42.0,6.84*,77.4
Cc1nn(C(=O)CN2C(=O)c3ccccc3C2=O)c(C)c1Br,105.7,7.0,12.6,-6.2,1.01,101.6
Cc1ccc(C(=O)Nc2ncc3c(Cl)cccc3n2)cc1,121.8,63.1*,140.7*,-14.7,1.74,47.9
COCCN(CCOC)C(=O)c1cc2sc3ccccc3c2s1,103.4,14.3,6.4,-3.7,1.26,90.7
CC(Sc1nnc(-c2ccc(Cl)cc2Cl)n1Cc1ccccc1)C(=O)Nc1nccs1 (centres undefined),92.2,-5.4,-0.6,8.6,1.14,108.9
COc1cc(C(=O)/C=C/Nc2ccc(NC(C)=O)cc2)cc(OC)c1OC,105.3,3.0,-2.8,-6.0,0.85,97.7
O=C(Nc1ccccn1)Nc1cccs1,132.5*,16.4,24.3,-35.5,1.44,89.1
Cn1c(=O)c2c(nc(SCC(=O)OCc3ccccc3)n2C)n(C)c1=O,97.2,8.1,8.8,3.0,1.03,100.6
CC(=O)c1ccc(Nc2ncnc3c2oc2ccccc23)cc1,161.3*,20.6,20.6,-67.1,2.47,86.0
Cc1csc(NC(=O)CCNS(=O)(=O)c2ccc3c(c2)c(=O)n(C)c(=O)n3C)n1,99.1,-1.3,14.4,1.0,1.22,105.6
CC(OC(=O)CCc1nc2ccccc2c(=O)[nH]1)C(=O)NC1CCCC1 (centres undefined),86.0,-1.5,5.0,15.4,1.23,97.7
Cc1cc(S(=O)(=O)N2CCN(Cc3ccccc3)CC2)c(C)s1,109.5,-5.6,3.8,-10.7,1.33,109.0
Cn1nnc2cc(C(=O)Nc3ccccc3)ccc21,129.6*,23.3,27.9,-33.6,1.75,82.6
O=C(O)CSCC(=O)Nc1ccc(C2CCCCC2)cc1,52.2,92.8*,-67.5,52.0*,0.19,23.2
Nc1c(-c2ccccc2)cnn1-c1ccc(C(=O)O)cc1,133.1*,-1.7,137.5*,-36.0,5.67*,101.6
CCOn1c(SCC)nc2ccccc2c1=O,93.9,-11.8,-9.7,6.7,1.75,114.7
Fc1ccc(-c2nnc(-c3ccc(Cl)cc3)o2)cc1,135.0*,23.3,37.3,-38.2,4.2*,81.6
Clc1ccc(/C=N/NC(=Nc2ccccc2)c2ccccn2)c(Cl)c1,128.5,10.2,164.1*,-31.7,3.13,101.0
Cc1nn(-c2nc3ccccc3s2)c(C)c1Oc1ccccc1O,94.6,-19.8,184.4*,4.7,2.59,122.8
Cc1ccc2c(c1)sc(=NC(=O)c1cccs1)n2C,24.0,88.1*,219.8*,81.4*,2.23,31.7
